# Data taken from ChEMBL document CHEMBL3784976 (J Med Chem, 2016).
# Activity calls are given as the source filed them. The rule behind the calls is not given here.
# Columns and labels:
# [1] = biological target: 5-hydroxytryptamine receptor 5A (Homo sapiens) (UniProt P47898); test: Displacement of [3H]LSD from human recombinant 5HT5A receptor expressed in HEK293 cells assessed as remaining radioligand binding at 10 uM after 120 mins by scintillation counting method relative to control; type: cell-based
# [2] = tested on: MDR1 (human); test: Efflux ratio of apparent permeability from basolateral to apical side over apical to basolateral side in MDCK cells expressing human MDR1 after 120 mins by LC-MS/MS analysis; type: ADME, cell-based, Canis lupus familiaris; conditions: dog
# Outline: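 Efflux ratio taken as Papp B→A / Papp A→B, measured in MDR1-transfected MDCK cells against MDCK vector-control cells.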
# [3] = biological target: Somatostatin receptor type 4 (Homo sapiens) (UniProt P31391); test: Displacement of [125I]Tyr11-somatostatin-14 from human recombinant SST4 receptor expressed in CHO cells assessed as remaining radioligand binding at 10 uM after 120 mins by scintillation counting method relative to control; type: cell-based
# [4] = biological target: Transient receptor potential cation channel subfamily A member 1 (Rattus norvegicus, UniProt Q6RI86); test: Agonist activity at rat TRPA1 expressed in tetracycline-inducible T-REx expression system transfected CHO cells by 45Ca2+ uptake assay; type: cell-based
# [5] = biological target: 5-hydroxytryptamine receptor 6 (Homo sapiens) (UniProt P50406); test: Displacement of [3H]LSD from human recombinant 5HT6 receptor expressed in CHO cells assessed as remaining radioligand binding at 10 uM after 120 mins by scintillation counting method relative to control; type: cell-based
# [6] = biological target: Mu-type opioid receptor (Homo sapiens) (UniProt P35372); test: Displacement of [3H]DAMGO from human recombinant mu opioid receptor expressed in HEK293 cells assessed as remaining radioligand binding at 10 uM after 120 mins by scintillation counting method relative to control; type: cell-based
# [7] = tested on: Jurkat; test: Displacement of [3H]DTG from sigma receptor in human Jurkat cells assessed as remaining radioligand binding at 10 uM after 120 mins by scintillation counting method relative to control; type: cell-based
# [8] = biological target: 5-hydroxytryptamine receptor 1A (Homo sapiens) (UniProt P08908); test: Displacement of [3H]8-OH-DPAT from human recombinant 5HT1A receptor expressed in HEK293 cells assessed as remaining radioligand binding at 10 uM after 60 mins by scintillation counting method relative to control; type: cell-based
# [9] = biological target: D(1A) dopamine receptor (Homo sapiens) (UniProt P21728); test: Displacement of [3H]SCH-23390 from human recombinant dopamine D1 receptor expressed in CHO cells assessed as remaining radioligand binding at 10 uM after 60 mins by scintillation counting method relative to control; type: cell-based
# [10] = biological target: Sodium-dependent dopamine transporter (Homo sapiens) (UniProt Q01959); test: Displacement of [3H]BTCP from human recombinant dopamine transporter expressed in CHO cells assessed as remaining radioligand binding at 10 uM after 120 mins by scintillation counting method relative to control; type: cell-based
# [11] = Fraction unbound in rat plasma; type: ADME, cell-free
# [12] = biological target: 5-hydroxytryptamine receptor 2B (Homo sapiens) (UniProt P41595); test: Displacement of [3H]mesulergine from human recombinant 5HT2B receptor expressed in CHO cells assessed as remaining radioligand binding at 10 uM after 60 mins by scintillation counting method relative to control; type: cell-based
# [13] = species: Cavia porcellus; test: Displacement of [3H]NBTI from adenosine transporter in guinea pig cerebral cortex assessed as remaining radioligand binding at 10 uM after 30 mins by scintillation counting method relative to control; type: tissue-based
# [14] = tested on: Plasma; test: Unbound plasma concentration in Harlan Sprague-Dawley rat model of AITC-induced flinching at 10 mg/kg, po at 1 hr; type: ADME, organism-based; conditions: in vivo
# Outline: (§1)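 Rats were given vehicle (2% HPMC/1% Tween-80) or compound orally at 1, 3, 10 or 30 mg/kg. After 1 h, 0.1% AITC was injected into one left ventral hind paw, and nocifensive flinching was recorded over the first minute. Unbound plasma concentration was measured at 1 h, n = 8 per dose. In vivo IC50/IC90 came from the exposure–response relationship across individual animals.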
# [15] = tested on: Rattus norvegicus; test: Unbound clearance in rat at 0.5 mg/kg, iv as single dose; type: ADME, organism-based; conditions: in vivo
# Outline: (§2)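 Single intravenous dose of 0.5 mg/kg given to rats, formulated in 100% DMSO.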
# [16] = biological target: 5-hydroxytryptamine receptor 2A (Homo sapiens) (UniProt P28223); test: Displacement of [3H]ketanserin from human recombinant 5HT2A receptor expressed in HEK293 cells assessed as remaining radioligand binding at 10 uM after 60 mins by scintillation counting method relative to control; type: cell-based
# [17] = Half life in rat at 0.5 mg/kg, iv administered as single dose; type: ADME, organism-based; conditions: in vivo; outline: as §2
# [18] = biological target: Beta-2 adrenergic receptor (Homo sapiens) (UniProt P07550); test: Displacement of (-)-[3H]CGP-12177 from human recombinant adrenergic beta2 receptor expressed in CHO cells assessed as remaining radioligand binding at 10 uM after 120 mins by scintillation counting method relative to control; type: cell-based
# [19] = biological target: C-C chemokine receptor type 2 (Homo sapiens) (UniProt P41597); test: Displacement of [125I]MCP-1 from human recombinant CCR2 expressed in HEK293 cells assessed as remaining radioligand binding at 10 uM after 60 mins by scintillation counting method relative to control; type: cell-based
# [20] = Cmax in rat at 30 mg/kg, po; type: ADME, organism-based; set-up: dose 30 mg/kg, route oral; conditions: in vivo
# Outline: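 Rat oral PK at 30 mg/kg (10 mg/kg for one analogue) in 1% Tween 80/2% HPMC/97% water with methanesulfonic acid, pH 2.2.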
# [21] = tested on: Plasma; test: Unbound plasma concentration in Harlan Sprague-Dawley rat model of AITC-induced flinching at 30 mg/kg, po at 1 hr; type: ADME, organism-based; conditions: in vivo; outline: as §1
# [22] = Apparent permeability from apical to basolateral side in MDCK cells expressing control vector after 120 mins by LC-MS/MS analysis; type: ADME, cell-based, Canis lupus familiaris; conditions: dog
# [23] = Volume of distribution at steady state in rat at 0.5 mg/kg, iv as single dose; type: ADME, organism-based; conditions: in vivo, read-out: Vdss; outline: as §2
# [24] = biological target: Muscarinic acetylcholine receptor M4 (Homo sapiens) (UniProt P08173); test: Displacement of [3H]4-DAMP from human recombinant muscarinic M4 receptor expressed in CHO cells assessed as remaining radioligand binding at 10 uM after 60 mins by scintillation counting method relative to control; type: cell-based
# [25] = biological target: 5-hydroxytryptamine receptor 1B (Rattus norvegicus) (UniProt P28564); test: Displacement of [125I]CYP from 5HT1B receptor in rat cerebral cortex assessed as remaining radioligand binding at 10 uM after 120 mins by scintillation counting method relative to control; type: tissue-based
# [26] = biological target: Alpha-1A adrenergic receptor (Homo sapiens) (UniProt P35348); test: Displacement of [3H]prazosin from human recombinant adrenergic alpha1A expressed in CHO cells assessed as remaining radioligand binding at 10 uM after 60 mins by scintillation counting method relative to control; type: cell-based
# [27] = biological target: Transient receptor potential cation channel subfamily V member 4 (Homo sapiens) (UniProt Q9HBA0); test: Antagonist activity at human TRPV4 expressed in tetracycline-inducible T-REx expression system transfected CHO cells assessed as inhibition of 4alpha-PDD-induced Ca2+ influx up to 10 uM preincubated for 2.5 mins followed by 4alpha-PDD addition measured for 1 min by luminescence assay; type: cell-based
# [28] = biological target: Sodium channel protein type 9 subunit alpha (Mus musculus) (UniProt Q62205); test: Inhibition of Nav1.7 in mouse DRG neurons at 10 uM relative to control
# Sequence of Mu-type opioid receptor (Homo sapiens) (P35372 whole entry): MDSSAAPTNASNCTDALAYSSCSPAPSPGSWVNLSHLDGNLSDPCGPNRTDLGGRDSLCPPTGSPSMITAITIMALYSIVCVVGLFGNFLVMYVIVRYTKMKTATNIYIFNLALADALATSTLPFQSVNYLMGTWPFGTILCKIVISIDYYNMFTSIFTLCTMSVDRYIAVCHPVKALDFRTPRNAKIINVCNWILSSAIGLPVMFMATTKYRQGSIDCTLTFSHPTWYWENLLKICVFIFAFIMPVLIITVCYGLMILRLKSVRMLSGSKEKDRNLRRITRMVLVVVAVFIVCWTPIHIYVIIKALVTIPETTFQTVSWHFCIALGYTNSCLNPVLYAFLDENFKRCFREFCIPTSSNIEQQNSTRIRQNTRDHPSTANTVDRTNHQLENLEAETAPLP
# Sequence of Transient receptor potential cation channel subfamily A member 1 (Q6RI86 whole entry): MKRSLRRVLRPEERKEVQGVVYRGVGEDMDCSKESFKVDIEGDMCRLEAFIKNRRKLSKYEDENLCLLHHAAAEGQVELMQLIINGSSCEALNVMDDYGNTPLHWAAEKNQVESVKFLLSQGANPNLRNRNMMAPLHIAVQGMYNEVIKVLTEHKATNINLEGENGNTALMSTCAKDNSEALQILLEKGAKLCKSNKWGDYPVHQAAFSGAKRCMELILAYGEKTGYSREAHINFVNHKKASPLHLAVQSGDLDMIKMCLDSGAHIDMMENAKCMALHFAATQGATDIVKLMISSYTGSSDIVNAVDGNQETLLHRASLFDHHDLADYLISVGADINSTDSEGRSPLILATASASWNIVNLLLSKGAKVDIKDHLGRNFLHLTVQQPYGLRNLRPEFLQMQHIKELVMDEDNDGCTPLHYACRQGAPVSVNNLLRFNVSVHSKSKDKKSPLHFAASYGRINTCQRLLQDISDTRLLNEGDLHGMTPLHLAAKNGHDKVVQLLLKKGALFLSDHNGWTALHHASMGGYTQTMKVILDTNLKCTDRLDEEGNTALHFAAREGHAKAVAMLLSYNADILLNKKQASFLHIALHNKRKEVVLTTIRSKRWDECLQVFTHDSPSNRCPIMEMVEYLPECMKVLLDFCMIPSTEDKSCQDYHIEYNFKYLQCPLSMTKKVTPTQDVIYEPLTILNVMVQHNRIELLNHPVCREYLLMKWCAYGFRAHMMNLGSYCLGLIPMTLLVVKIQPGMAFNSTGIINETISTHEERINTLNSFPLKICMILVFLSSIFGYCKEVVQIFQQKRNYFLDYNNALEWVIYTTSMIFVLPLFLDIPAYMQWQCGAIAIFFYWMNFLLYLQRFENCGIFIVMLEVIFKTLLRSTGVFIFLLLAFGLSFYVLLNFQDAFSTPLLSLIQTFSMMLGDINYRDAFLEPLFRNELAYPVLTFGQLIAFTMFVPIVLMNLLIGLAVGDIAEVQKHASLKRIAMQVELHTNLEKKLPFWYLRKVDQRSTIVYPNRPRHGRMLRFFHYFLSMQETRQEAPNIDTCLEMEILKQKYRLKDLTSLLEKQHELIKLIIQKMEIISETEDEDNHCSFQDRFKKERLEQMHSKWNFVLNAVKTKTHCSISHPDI
# Sequence of 5-hydroxytryptamine receptor 1B (Rattus norvegicus) (P28564 whole entry): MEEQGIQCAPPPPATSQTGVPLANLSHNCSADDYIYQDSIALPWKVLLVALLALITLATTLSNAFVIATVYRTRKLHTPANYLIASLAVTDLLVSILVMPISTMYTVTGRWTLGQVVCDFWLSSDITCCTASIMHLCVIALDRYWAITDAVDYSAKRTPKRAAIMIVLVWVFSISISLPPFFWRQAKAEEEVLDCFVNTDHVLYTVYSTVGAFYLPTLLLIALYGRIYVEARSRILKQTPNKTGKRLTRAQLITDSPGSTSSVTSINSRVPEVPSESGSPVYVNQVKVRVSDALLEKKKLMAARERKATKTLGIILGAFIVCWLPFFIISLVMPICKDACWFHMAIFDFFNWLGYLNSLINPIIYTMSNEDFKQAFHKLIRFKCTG
# Sequence of Alpha-1A adrenergic receptor (Homo sapiens) (P35348 whole entry): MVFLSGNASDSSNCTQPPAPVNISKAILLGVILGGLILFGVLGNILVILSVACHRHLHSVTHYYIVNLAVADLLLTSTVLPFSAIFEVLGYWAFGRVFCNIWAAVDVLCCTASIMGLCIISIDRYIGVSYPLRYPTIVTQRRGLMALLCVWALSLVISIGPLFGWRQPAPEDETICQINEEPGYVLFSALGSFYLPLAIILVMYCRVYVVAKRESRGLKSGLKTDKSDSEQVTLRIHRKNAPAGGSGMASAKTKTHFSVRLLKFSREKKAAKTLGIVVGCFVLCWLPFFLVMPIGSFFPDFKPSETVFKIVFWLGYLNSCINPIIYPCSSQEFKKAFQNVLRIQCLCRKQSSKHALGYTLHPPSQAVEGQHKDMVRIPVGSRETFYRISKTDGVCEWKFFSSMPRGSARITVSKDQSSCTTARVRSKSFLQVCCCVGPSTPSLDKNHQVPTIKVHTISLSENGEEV
# Sequence of Muscarinic acetylcholine receptor M4 (Homo sapiens) (P08173 whole entry): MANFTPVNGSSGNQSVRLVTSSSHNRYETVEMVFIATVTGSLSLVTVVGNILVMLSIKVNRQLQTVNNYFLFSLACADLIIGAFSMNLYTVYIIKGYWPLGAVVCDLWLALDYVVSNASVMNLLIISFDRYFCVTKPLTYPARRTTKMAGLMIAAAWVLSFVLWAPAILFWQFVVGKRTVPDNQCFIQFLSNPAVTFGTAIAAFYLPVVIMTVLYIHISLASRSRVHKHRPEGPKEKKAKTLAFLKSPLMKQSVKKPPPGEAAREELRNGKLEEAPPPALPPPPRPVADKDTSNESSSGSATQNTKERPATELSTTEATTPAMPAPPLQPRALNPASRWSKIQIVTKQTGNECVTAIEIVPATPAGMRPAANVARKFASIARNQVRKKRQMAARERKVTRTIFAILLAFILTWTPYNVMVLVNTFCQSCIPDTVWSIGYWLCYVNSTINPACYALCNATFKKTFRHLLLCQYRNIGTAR
# Sequence of C-C chemokine receptor type 2 (Homo sapiens) (P41597 whole entry, looked up): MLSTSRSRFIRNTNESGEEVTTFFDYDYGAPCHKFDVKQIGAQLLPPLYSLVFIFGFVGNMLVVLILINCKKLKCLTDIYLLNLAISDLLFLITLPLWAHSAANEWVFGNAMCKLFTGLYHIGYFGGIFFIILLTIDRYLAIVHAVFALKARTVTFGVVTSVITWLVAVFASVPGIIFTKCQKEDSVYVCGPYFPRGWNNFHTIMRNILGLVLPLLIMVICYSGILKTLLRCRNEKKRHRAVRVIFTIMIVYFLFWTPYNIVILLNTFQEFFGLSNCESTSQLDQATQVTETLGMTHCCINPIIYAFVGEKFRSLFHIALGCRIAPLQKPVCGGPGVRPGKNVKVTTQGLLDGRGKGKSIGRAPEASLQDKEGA
# Sequence of 5-hydroxytryptamine receptor 6 (Homo sapiens) (P50406 whole entry): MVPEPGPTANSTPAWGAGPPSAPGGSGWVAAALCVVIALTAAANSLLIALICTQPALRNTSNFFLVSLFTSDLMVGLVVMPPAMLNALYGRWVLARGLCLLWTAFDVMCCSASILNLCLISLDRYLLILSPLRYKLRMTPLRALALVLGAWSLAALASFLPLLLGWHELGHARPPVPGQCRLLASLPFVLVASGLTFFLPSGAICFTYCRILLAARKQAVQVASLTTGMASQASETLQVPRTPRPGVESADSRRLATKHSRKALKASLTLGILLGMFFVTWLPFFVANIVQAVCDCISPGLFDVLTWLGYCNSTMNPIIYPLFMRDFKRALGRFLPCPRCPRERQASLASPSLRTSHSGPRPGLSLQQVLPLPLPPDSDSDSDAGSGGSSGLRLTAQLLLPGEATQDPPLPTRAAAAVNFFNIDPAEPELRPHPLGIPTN
# Sequence of Transient receptor potential cation channel subfamily V member 4 (Homo sapiens) (Q9HBA0 whole entry): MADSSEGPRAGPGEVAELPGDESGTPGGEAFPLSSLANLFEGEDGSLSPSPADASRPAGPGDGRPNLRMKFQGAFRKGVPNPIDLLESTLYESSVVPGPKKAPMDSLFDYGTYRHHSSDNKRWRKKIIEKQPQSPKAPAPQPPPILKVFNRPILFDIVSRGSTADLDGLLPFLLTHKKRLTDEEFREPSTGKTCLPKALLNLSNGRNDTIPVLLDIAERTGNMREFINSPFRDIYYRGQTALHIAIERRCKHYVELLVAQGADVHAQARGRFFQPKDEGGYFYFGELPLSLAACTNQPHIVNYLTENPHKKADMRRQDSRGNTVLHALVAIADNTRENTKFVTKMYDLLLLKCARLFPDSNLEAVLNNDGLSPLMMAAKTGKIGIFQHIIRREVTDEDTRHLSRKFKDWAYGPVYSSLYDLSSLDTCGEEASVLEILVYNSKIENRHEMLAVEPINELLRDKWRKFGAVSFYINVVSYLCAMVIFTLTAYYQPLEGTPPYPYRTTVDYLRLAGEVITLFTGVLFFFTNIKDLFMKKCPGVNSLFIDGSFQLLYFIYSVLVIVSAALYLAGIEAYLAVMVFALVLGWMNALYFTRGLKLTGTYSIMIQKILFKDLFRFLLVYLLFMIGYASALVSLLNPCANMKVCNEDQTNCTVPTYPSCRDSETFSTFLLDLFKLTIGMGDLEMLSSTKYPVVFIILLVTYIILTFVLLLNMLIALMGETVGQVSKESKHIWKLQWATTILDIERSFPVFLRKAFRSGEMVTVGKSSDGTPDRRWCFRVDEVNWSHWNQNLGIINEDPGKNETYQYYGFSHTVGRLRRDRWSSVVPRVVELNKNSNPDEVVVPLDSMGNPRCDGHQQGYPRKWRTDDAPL
# Sequence of 5-hydroxytryptamine receptor 5A (Homo sapiens) (P47898 whole entry): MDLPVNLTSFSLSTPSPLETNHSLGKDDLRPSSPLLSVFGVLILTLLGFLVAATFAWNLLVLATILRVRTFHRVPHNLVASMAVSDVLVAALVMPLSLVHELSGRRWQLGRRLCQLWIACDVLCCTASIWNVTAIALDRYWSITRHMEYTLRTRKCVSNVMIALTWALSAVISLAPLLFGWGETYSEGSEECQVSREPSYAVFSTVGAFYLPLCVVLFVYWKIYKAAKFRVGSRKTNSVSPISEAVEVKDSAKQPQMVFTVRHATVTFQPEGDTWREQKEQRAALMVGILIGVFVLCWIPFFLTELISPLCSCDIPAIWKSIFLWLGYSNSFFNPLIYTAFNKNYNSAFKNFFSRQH
compound,measurement,setting,value
Cn1cnc2ncn(Cc3nc(CCc4ccc(Cl)cc4)no3)c(=O)c21,Activity,[1],> 77%
same,efflux ratio at 2 h,[2],1.3
same,Activity,[3],> 77%
same,EC50,[4],> 40 µM
same,Activity,[5],> 77%
same,Activity,[6],> 77%
same,Activity,[7],> 77%
same,Activity,[8],> 77%
same,Activity,[9],> 77%
same,Activity,[10],> 77%
same,fraction unbound,[11],0.289
same,Activity,[12],> 77%
same,Activity,[13],> 77%
same,Cp(f),[14],0.58 µM
same,CL free,[15],150 mL/min/kg
same,Activity,[16],> 77%
same,half-life,[17],36 min
same,Activity,[18],> 77%
same,Activity,[19],> 77%
same,Cmax,[20],7.5 µM
same,Cp(f),[21],2.2 µM
same,Papp A→B at 2 h,[22],44.5 ×10⁻⁶ cm/s
same,Vd,[23],1.7 L/kg
same,Activity,[24],> 77%
same,Activity,[25],> 77%
same,Activity,[26],> 77%
same,inhibition,[27],inactive
same,inhibition,[28],10%
